Columns and labels:
Cannabinoid receptor 2 [1] = target: T1, Cannabinoid receptor 2 (Homo sapiens, UniProt P34972); assay: Agonist activity at human CB2 receptor expressed in CHO cells co-expressing Galpha16 assessed as increase in calcium mobilization at 10 uM measured at 1 sec interval for 90 secs by calcium-5 dye based FLIPR assay relative to CP55,940; assay type: functional, cell-based
Cannabinoid receptor 1 [2] = target: T2, Cannabinoid receptor 1 (Homo sapiens, UniProt P21554); assay: Allosteric modulator activity at human CB1 receptor expressed in CHO-RD-HGA16 cells co-expressing Galpha16 assessed as suppression of 100 nM CP55,940-induced calcium mobilization pre-incubated for 15 mins by Calcium 5 dye based FLIPR assay; assay type: functional, cell-based
Cannabinoid receptor 1 [3] = target: T2, Cannabinoid receptor 1; assay: Allosteric modulator activity at human CB1 receptor expressed in HEK293 cell membranes assessed as suppression of 100 nM CP55,940-induced [35S]GTPgammaS binding incubated for 60 mins by scintillation counting method; assay type: functional
Cannabinoid receptor 1 [4] = target: T2, Cannabinoid receptor 1; assay: Inverse agonist activity at human CB1 receptor expressed in HEK293 cell membranes assessed as suppression of [35S]GTPgammaS binding at 10 uM incubated for 60 mins by scintillation counting method; conditions: hek293, 1 h
Method in brief: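 Inverse agonism on human CB1-HEK293 membranes: compounds were incubated 60 min with 0.1 nM [35S]GTPγS and 30 µM GDP, with no CP55,940 present. Buffer was Tris/MgCl2/EGTA pH 7.4 with 0.5% BSA, at 30 °C. Binding was read by filtration and scintillation counting and normalized to basal (vehicle = 0%).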

Cannabinoid receptor 2 [5] = target: T1, Cannabinoid receptor 2; assay: Antagonist activity at human CB2 receptor expressed in CHO cells co-expressing Galpha16 assessed as inhibition of EC80 CP55,940-induced calcium mobilization at 10 uM preincubated for 15 mins followed by […] addition measured at 1 sec interval for 90 secs by calcium-5 dye based FLIPR assay relative to CP55,940; assay type: functional, cell-based
Method in brief: (§1)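 CB2 antagonist mode in stable human CB2-CHO-RD-HGA16 cells. Cells were dye-loaded, then pretreated with compound for 15 min at 37 °C. CP55,940 was added at its EC80 at the 10 s point, and calcium fluorescence was recorded every 1 s over 90 s.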

Cannabinoid receptor 2 [6] = target: T1, Cannabinoid receptor 2; assay: Antagonist activity at human CB2 receptor expressed in CHO cells co-expressing Galpha16 assessed as inhibition of EC80 CP55,940-induced calcium mobilization preincubated for 15 mins followed by […] addition measured at 1 sec interval for 90 secs by calcium-5 dye based FLIPR assay; assay type: functional, cell-based; method in brief: as §1
Cannabinoid receptor 1 [7] = target: T3, Cannabinoid receptor 1 (Mus musculus, UniProt P47746); assay: Allosteric modulator activity at CB1 receptor in mouse cerebellar membranes assessed as suppression of 1 uM CP55,940-induced [35S]GTPgammaS binding incubated for 60 mins by scintillation counting method; assay type: functional, cell membranes, Cerebellum, Membrane
Cannabinoid receptor 1 [8] = target: T2, Cannabinoid receptor 1; assay: Agonist activity at human CB1 receptor expressed in CHO-RD-HGA16 cells co-expressing Galpha16 assessed as suppression stimulation of calcium mobilization incubated for 45 mins by Calcium 5 dye based FLIPR assay relative to CP55,940; assay type: functional, cell-based
Method in brief: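 CHO-RD-HGA16 cells stably expressing human CB1 (with Galpha16), plated overnight and loaded with Calcium 5 dye for 45 min at 37 °C. […] Compound was added by the FLIPR Tetra at the 10 s point as a single concentration, and fluorescence (485/525 nm) was read every 1 s for 90 s. RFU were expressed as % of CP55,940 Emax.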

Cannabinoid receptor 1 [9] = target: T3, Cannabinoid receptor 1; assay: Allosteric modulator activity at CB1 receptor in mouse cerebellar membranes assessed as suppression of 100 nM CP55,940-induced [35S]GTPgammaS binding incubated for 60 mins by scintillation counting method; assay type: functional, cell membranes, Cerebellum, Membrane
[10] = Half life in rat liver microsomes; assay type: ADME, Microsome; conditions: liver microsomes
Method in brief: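 Rat liver microsomes (0.5 mg/mL protein) in 100 mM potassium phosphate pH 7.4 at 37 °C with 1 mM NADPH. Samples were taken at 0, 5, 15, 30 and 45 min, quenched with cold acetonitrile containing internal standards, and analysed by LC/MS/MS. Half-life and clearance were calculated; two independent experiments in duplicate.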

Cannabinoid receptor 1 [11] = target: T2, Cannabinoid receptor 1; assay: Displacement of [3H]CP55,940 from human CB1 receptor

T3 sequence (P47746 whole entry): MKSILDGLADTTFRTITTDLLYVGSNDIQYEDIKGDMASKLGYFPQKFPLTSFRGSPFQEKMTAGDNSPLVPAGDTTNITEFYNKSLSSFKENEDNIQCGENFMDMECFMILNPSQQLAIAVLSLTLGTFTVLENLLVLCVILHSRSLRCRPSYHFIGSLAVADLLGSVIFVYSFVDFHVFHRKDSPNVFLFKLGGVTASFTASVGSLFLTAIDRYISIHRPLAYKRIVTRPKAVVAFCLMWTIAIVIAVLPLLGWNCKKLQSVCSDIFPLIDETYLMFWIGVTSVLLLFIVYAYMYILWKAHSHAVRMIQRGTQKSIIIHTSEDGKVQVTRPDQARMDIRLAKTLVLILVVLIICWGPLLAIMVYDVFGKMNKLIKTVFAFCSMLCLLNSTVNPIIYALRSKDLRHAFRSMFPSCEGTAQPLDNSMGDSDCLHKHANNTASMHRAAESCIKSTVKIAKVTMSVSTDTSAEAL
T2 sequence (P21554 whole entry): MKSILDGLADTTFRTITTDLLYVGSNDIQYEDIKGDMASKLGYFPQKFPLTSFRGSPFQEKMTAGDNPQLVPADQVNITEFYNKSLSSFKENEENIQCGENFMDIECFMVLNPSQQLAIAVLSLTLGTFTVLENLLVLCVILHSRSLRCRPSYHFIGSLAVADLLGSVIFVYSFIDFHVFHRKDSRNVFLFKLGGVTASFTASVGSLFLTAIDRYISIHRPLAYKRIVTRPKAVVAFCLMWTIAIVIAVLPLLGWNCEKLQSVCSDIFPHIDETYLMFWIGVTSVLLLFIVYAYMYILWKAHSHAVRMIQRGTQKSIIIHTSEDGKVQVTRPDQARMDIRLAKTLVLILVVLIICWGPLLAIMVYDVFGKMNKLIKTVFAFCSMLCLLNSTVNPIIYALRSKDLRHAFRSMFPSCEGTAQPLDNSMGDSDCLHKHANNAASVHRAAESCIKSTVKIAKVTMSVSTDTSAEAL
T1 sequence (P34972 whole entry): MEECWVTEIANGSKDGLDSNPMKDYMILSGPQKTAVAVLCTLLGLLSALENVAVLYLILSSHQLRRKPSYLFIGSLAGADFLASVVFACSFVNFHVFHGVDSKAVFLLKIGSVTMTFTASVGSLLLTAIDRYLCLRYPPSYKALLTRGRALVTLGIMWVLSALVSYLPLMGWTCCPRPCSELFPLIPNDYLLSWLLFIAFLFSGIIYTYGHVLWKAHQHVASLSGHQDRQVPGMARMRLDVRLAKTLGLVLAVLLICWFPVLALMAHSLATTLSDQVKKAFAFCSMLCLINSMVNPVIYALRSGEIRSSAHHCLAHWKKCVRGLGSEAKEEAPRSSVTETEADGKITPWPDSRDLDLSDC

SMILES	Emax (Cannabinoid receptor 2 [1]) [%]	IC50 (Cannabinoid receptor 1 [2]) [µM]	IC50 (Cannabinoid receptor 1 [3]) [µM]	inhibition (INH) (Cannabinoid receptor 1 [4])	inhibition (Cannabinoid receptor 2 [5]) [%]	IC50 (Cannabinoid receptor 2 [6]) [µM]	IC50 (Cannabinoid receptor 1 [7]) [µM]	Emax (Cannabinoid receptor 1 [8]) [%]	IC50 (Cannabinoid receptor 1 [9]) [µM]	half-life [10] [h]	Kd (Cannabinoid receptor 1 [11]) [µM]
O=C(Nc1ccc(Cl)cc1)Nc1cccc(-c2ccccc2)n1	< 10	3.53	> 10	Active	< 50	> 10					
CC(=O)c1cccc(-c2ccc(NC(=O)Nc3ccc(Cl)cc3)s2)c1	< 10			Active	< 50	> 10					
COc1ccc(-c2cccc(N3CCCC3)n2)cc1NC(=O)Nc1ccc(Cl)cc1	< 10			Active	< 50	> 10					
CN(C)c1cccc(-c2ccc(NC(=O)Nc3ccc(Cl)cc3)s2)c1	< 10			Active	< 50	> 10	2.57				
O=C(Nc1ccc(Cl)cc1)N[C@H]1C[C@@H]1c1ccccc1 (relative stereo)	< 10			Active	< 50	> 10		< 30			
COc1ccc(-c2ccc(NC(=O)Nc3ccc(Cl)cc3)s2)cc1	< 10			Active	< 50	> 10					
CS(=O)(=O)c1cccc(-c2ccc(NC(=O)Nc3ccc(Cl)cc3)s2)c1	< 10			Active	< 50	> 10					
O=C(Nc1ccc(Cl)cc1)Nc1cc(-c2ccccc2)ccn1	< 10	0.156	> 10	Active	< 50	> 10			> 10		
O=C(Nc1ccc(Cl)cc1)Nc1cccc(-c2ccc(F)cc2)c1										> 5	
O=C(Nc1ccc(Cl)cc1)Nc1cc(-c2ccccc2)cs1	< 10			Active	< 50	> 10			0.776		
O=C(Nc1ccc(Cl)cc1)Nc1ccc(-c2cc(Cl)cc(Cl)c2)s1	< 10			Active	< 50	> 10					
O=C(Nc1ccc(Cl)cc1)Nc1ccc(-c2ccc(Cl)c(Cl)c2)s1	< 10			Active	< 50	> 10					
O=C(Nc1ccc(Cl)cc1)Nc1ccc(-c2ccc(F)cc2F)s1	< 10			Active	< 50	> 10					
O=C(Nc1ccc(Cl)cc1)Nc1ccc(-c2cccc(F)c2)s1	< 10			Active	< 50	> 10					
O=C(Nc1ccc(Cl)cc1)Nc1ccc(-c2ccncc2)s1	< 10		0.263	Active	< 50	> 10					
O=C(Nc1ccc(Cl)cc1)Nc1ccc(-c2ccc(F)cc2)s1	< 10			Active	< 50	> 10					

SMILES	Emax (Cannabinoid receptor 2 [1]) [%]	IC50 (Cannabinoid receptor 1 [2]) [µM]	IC50 (Cannabinoid receptor 1 [3]) [µM]	inhibition (INH) (Cannabinoid receptor 1 [4])	inhibition (Cannabinoid receptor 2 [5]) [%]	IC50 (Cannabinoid receptor 2 [6]) [µM]	IC50 (Cannabinoid receptor 1 [7]) [µM]	Emax (Cannabinoid receptor 1 [8]) [%]	IC50 (Cannabinoid receptor 1 [9]) [µM]	half-life [10] [h]	Kd (Cannabinoid receptor 1 [11]) [µM]
COc1cccc(-c2ccc(NC(=O)Nc3ccc(Cl)cc3)s2)c1	< 10			Active	< 50	> 10					
Cc1cccc(-c2ccc(NC(=O)Nc3ccc(Cl)cc3)s2)c1	< 10			Active	< 50	> 10					
O=C(Nc1ccc(Cl)cc1)N[C@H]1C[C@H]1c1ccccc1 (relative stereo)	< 10			Active	< 50	> 10		< 30			
O=C(Nc1ccc(Cl)cc1)Nc1ccnc(-c2ccccc2)c1	< 10	0.233	2.77	Active	< 50	> 10					
COC(=O)c1cccc(-c2ccc(NC(=O)Nc3ccc(Cl)cc3)s2)c1	< 10		2.35	Active	< 50	> 10					
COc1ccccc1-c1ccc(NC(=O)Nc2ccc(Cl)cc2)s1	< 10			Active	< 50	> 10					
O=C(Nc1ccc(Cl)cc1)Nc1cccc(-c2ccc[nH]2)c1											0.0014
O=C(Nc1ccc(Cl)cc1)Nc1ccc(-c2cccc(Cl)c2)s1	< 10			Active	< 50	> 10					
O=C(Nc1ccc(Cl)cc1)Nc1ncc(-c2ccccc2)s1	< 10			Active	< 50	> 10					
O=C(Nc1ccc(Cl)cc1)Nc1csc(-c2ccccc2)c1	< 10			Active	< 50	> 10					
O=C(Nc1ccc(Cl)cc1)Nc1ccc(-c2cccnc2)s1	< 10			Active	< 50	> 10					
O=C(Nc1ccc(Cl)cc1)Nc1ccc(-c2ccccc2Cl)s1	< 10			Active	< 50	> 10					
O=C(Nc1ccc(Cl)cc1)Nc1cncc(-c2ccccc2)c1	< 10	0.292	> 10	Active	< 50	> 10					
O=C(Nc1ccc(Cl)cc1)Nc1ccc(-c2ccc(Cl)cc2)s1	< 10			Active	< 50	> 10					
O=C(Nc1ccc(Cl)cc1)N[C@@H]1CCCN(c2ccccc2)C1	< 10	3.88	> 10	Active	< 50	> 10					
